From ChEMBL document CHEMBL4118228, “Chemical space screening around Phe3 in opioid peptides: Modulating µ versus δ agonism by Suzuki-Miyaura cross-couplings” (Bioorg Med Chem Lett, 2018)
Calls of active or inactive are those of the source. The calls are words filed in the database; no cut-off is given here. Non-standard residues stand in square brackets, D forms with d. Residues, ends and D or L forms follow the SMILES beside them. Phe(3-Ph) = N[C@@H](Cc1cccc(-c2ccccc2)c1)C(=O)O; Phe(2-Ph) = N[C@@H](Cc1ccccc1-c1ccccc1)C(=O)O; Bip = N[C@@H](Cc1ccc(-c2ccccc2)cc1)C(=O)O; Dmt = Cc1cc(O)cc(C)c1C[C@H](N)C(=O)O

Tests used:
Mu-type opioid receptor [1] = biological target: Mu-type opioid receptor (Mus musculus, UniProt P42866); test: Displacement of [125I]-DAMGO from mouse Flag-tagged mu-opioid receptor expressed in HEK293 cell membranes after 60 mins by gamma counting
[2] = biological target: T1, Delta-type opioid receptor (Mus musculus, UniProt P32300); test: Displacement of [125I]-Deltorphin 2 from mouse Flag-tagged delta-opioid receptor expressed in HEK293 cell membranes after 60 mins by gamma counting
Mus musculus = organism: Mus musculus; test: Selectivity ratio of IC50 for mouse Flag-tagged delta-opioid receptor to IC50 for mouse Flag-tagged mu-opioid receptor
Mu-type opioid receptor [3] = biological target: Mu-type opioid receptor (Cavia porcellus, UniProt P97266); test: Agonist activity at mu-opioid receptor in guinea pig ileum assessed as inhibition of electrically induced contractions; type: functional
[4] = biological target: T1, Delta-type opioid receptor; test: Agonist activity at delta-opioid receptor in mouse vasa deferens assessed as inhibition of electrically induced contractions; type: functional
[5] = biological target: Mu-type opioid receptor (Cavia porcellus) (UniProt P97266); test: Antagonist activity at mu-opioid receptor in guinea pig ileum assessed as effect on electrically induced contractions; type: functional
[6] = biological target: Delta-type opioid receptor (Mus musculus) (UniProt P32300); test: Partial agonist activity at delta-opioid receptor in mouse vasa deferens assessed as inhibition of electrically induced contractions; type: functional
Mu-type opioid receptor [7] = biological target: Mu-type opioid receptor (Rattus norvegicus, UniProt P33535); test: Agonist activity at rat mu-opioid receptor expressed in HEK293 cells co-expressing Rluc2-EPAC-GFP10 biosenser assessed as inhibition of forskolin-induced cAMP level after 10 mins by fluorescence based assay; type: functional, cell-based
[8] = biological target: Delta-type opioid receptor (Rattus norvegicus, UniProt P33533); test: Agonist activity at rat delta-opioid receptor expressed in HEK293 cells co-expressing Rluc2-EPAC-GFP10 biosenser assessed as inhibition of forskolin-induced cAMP level after 10 mins by fluorescence based assay; type: functional, cell-based
Rattus norvegicus [9] = organism: Rattus norvegicus; test: Antinociceptive activity in Sprague-Dawley rat model of thermal-induced nociception assessed as increase in latency to tail withdrawal at 1 nmol, it measured at every 10 mins for 1 hr by tail flick assay; type: functional, organism-based
Procedure, shortened: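 Compound given intrathecally to rats; tail-flick test measured withdrawal response to a thermal stimulus.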

Rattus norvegicus [10] = organism: Rattus norvegicus; test: Potency index, ratio of antinociceptive activity of DAMGO to antinociceptive activity of compound in Sprague-Dawley rat model of thermal-induced nociception by tail flick assay; type: functional
[11] = biological target: Delta-type opioid receptor (Rattus norvegicus) (UniProt P33533); test: Partial agonist activity at rat delta-opioid receptor expressed in HEK293 cells co-expressing Rluc2-EPAC-GFP10 biosenser assessed as inhibition of forskolin-induced cAMP level after 10 mins by fluorescence based assay; type: functional, cell-based
[12] = biological target: Mu-type opioid receptor (Cavia porcellus) (UniProt P97266); test: Potency index, ratio of DAMGO IC50 to compound IC50 for mu-opioid receptor in guinea pig ileum
[13] = biological target: Mu-type opioid receptor (Rattus norvegicus) (UniProt P33535); test: Potency index, ratio of DAMGO EC50 to compound EC50 for rat mu-opioid receptor expressed in HEK293 cells co-expressing Rluc2-EPAC-GFP10 biosenser by cAMP accumulation assay; type: functional, cell-based
Chain of Mu-type opioid receptor (Rattus norvegicus) (P33535 whole entry): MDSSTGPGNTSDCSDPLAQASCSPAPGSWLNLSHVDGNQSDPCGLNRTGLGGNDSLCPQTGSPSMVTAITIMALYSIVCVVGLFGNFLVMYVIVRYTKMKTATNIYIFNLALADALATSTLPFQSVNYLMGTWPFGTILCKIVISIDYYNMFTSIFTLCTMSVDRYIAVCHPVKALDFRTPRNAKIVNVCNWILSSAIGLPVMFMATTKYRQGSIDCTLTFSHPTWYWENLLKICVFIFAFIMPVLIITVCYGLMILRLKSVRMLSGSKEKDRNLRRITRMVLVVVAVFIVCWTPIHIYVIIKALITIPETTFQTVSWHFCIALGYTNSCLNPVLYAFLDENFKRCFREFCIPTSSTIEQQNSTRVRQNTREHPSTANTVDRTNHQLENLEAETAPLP

T1 sequence (P32300 whole entry): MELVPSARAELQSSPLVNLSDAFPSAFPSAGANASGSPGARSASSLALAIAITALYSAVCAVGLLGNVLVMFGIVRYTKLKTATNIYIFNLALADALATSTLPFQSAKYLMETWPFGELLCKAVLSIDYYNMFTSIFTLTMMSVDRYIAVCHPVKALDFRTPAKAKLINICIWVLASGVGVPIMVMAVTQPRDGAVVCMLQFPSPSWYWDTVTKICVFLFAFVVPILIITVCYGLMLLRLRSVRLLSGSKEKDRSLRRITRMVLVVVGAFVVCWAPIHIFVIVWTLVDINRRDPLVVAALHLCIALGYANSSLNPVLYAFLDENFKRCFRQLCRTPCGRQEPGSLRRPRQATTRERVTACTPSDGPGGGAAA
Chain of Delta-type opioid receptor (Mus musculus) (P32300 whole entry): as above
Chain of Delta-type opioid receptor (Rattus norvegicus, UniProt P33533) (P33533 whole entry): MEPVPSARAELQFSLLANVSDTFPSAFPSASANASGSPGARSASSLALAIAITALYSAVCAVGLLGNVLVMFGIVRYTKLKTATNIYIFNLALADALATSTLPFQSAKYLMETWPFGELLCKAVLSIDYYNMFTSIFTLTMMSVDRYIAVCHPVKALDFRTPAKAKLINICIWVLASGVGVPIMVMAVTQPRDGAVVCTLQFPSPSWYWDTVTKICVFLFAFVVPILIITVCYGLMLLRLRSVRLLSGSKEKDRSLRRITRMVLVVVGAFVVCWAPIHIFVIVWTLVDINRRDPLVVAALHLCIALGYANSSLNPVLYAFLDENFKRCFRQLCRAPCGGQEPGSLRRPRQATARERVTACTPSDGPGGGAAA
Chain of Mu-type opioid receptor (Cavia porcellus, UniProt P97266) (P97266 whole entry): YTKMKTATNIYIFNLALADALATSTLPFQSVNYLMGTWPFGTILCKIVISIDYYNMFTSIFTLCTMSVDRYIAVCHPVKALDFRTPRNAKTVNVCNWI
Chain of Mu-type opioid receptor (Cavia porcellus) (P97266 whole entry): as above
Chain of Mu-type opioid receptor (Mus musculus, UniProt P42866) (P42866 whole entry): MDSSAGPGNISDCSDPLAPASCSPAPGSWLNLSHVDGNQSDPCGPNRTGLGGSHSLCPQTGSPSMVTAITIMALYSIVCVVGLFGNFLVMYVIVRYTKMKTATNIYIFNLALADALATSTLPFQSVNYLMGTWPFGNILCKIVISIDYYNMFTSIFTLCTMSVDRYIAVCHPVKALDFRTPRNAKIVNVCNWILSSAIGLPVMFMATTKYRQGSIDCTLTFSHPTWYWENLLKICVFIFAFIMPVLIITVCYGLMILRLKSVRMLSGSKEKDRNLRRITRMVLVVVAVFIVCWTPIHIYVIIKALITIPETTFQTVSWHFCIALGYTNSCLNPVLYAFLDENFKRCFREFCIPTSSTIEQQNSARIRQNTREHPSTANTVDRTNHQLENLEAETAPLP
Chain of Mu-type opioid receptor (Rattus norvegicus, UniProt P33535) (P33535 whole entry): as the sequence (P33535 whole entry) above
Chain of Delta-type opioid receptor (Rattus norvegicus) (P33533 whole entry): as the sequence (P33533 whole entry) above

## C=Cc1cccc(C[C@H](NC(=O)[C@@H](CCCNC(=N)N)NC(=O)[C@@H](N)Cc2c(C)cc(O)cc2C)C(=O)NCC(N)=O)c1
Mu-type opioid receptor [1]
  IC50: 0.46 nM
[2]
  IC50: 165 nM
Mus musculus
  Ratio IC50: 359
Mu-type opioid receptor [3]
  IC50: 1.43 nM
[4]
  IC50: 9.74 nM

## Cc1cc(O)cc(C)c1C[C@H](N)C(=O)N[C@H](CCCNC(=N)N)C(=O)N[C@@H](Cc1ccccc1-c1ccccc1)C(=O)NCC(N)=O
Mu-type opioid receptor [1]
  IC50: 0.54 nM
[2]
  IC50: 20.3 nM
Mus musculus
  Ratio IC50: 38
Mu-type opioid receptor [3]
  IC50: 3.47 nM
[4]
  IC50: 6.99 nM

## Cc1cc(O)cc(C)c1C[C@H](N)C(=O)N[C@H](CCCNC(=N)N)C(=O)N[C@@H](Cc1ccc(-c2ccsc2)cc1)C(=O)NCC(N)=O
Mu-type opioid receptor [1]
  IC50: 5.04 nM
[2]
  IC50: 309 nM
Mus musculus
  Ratio IC50: 61
[5]
  Ke: 138 nM
[6]
  IC20: 3960 nM

## CC(C)=Cc1ccccc1C[C@H](NC(=O)[C@@H](CCCNC(=N)N)NC(=O)[C@@H](N)Cc1c(C)cc(O)cc1C)C(=O)NCC(N)=O
Mu-type opioid receptor [1]
  IC50: 0.57 nM
[2]
  IC50: 585 nM
Mus musculus
  Ratio IC50: 1030
Mu-type opioid receptor [3]
  IC50: 0.701 nM
[4]
  IC50: 0.63 nM
Mu-type opioid receptor [7]
  EC50: 0.1 nM
[8]
  EC50: 19.4 nM
Rattus norvegicus [9]
  Activity: Active
Rattus norvegicus [10]
  Ratio: 10

## Cc1cc(O)cc(C)c1C[C@H](N)C(=O)N[C@H](CCCNC(=N)N)C(=O)N[C@@H](Cc1ccccc1-c1ccsc1)C(=O)NCC(N)=O
Mu-type opioid receptor [1]
  IC50: 1.45 nM
[2]
  IC50: 625 nM
Mus musculus
  Ratio IC50: 431
Mu-type opioid receptor [3]
  IC50: 1.54 nM
[4]
  IC50: 2.75 nM
Mu-type opioid receptor [7]
  EC50: 0.04 nM
[8]
  EC50: 49 nM

## Cc1cc(O)cc(C)c1C[C@H](N)C(=O)N[C@H](C)C(=O)N[C@@H](Cc1ccccc1-c1ccccc1)C(=O)NCC(N)=O (H-[Dmt][dA][Phe(2-Ph)]G-NH2)
Mu-type opioid receptor [1]
  IC50: 0.35 nM
[2]
  IC50: 19.8 nM
Mus musculus
  Ratio IC50: 57
Mu-type opioid receptor [3]
  IC50: 1.6 nM
[4]
  IC50: 2.6 nM
Mu-type opioid receptor [7]
  EC50: 0.12 nM
[8]
  EC50: 4.9 nM
Rattus norvegicus [9]
  Activity: Active
Rattus norvegicus [10]
  Ratio: 10

## C=Cc1ccccc1C[C@H](NC(=O)[C@@H](C)NC(=O)[C@@H](N)Cc1c(C)cc(O)cc1C)C(=O)NCC(N)=O
Mu-type opioid receptor [1]
  IC50: 0.25 nM
[2]
  IC50: 8 nM
Mus musculus
  Ratio IC50: 32
Mu-type opioid receptor [3]
  IC50: 1.18 nM
[4]
  IC50: 2.81 nM
Mu-type opioid receptor [7]
  EC50: 0.006 nM
[8]
  EC50: 5.8 nM

## Cc1cc(O)cc(C)c1C[C@H](N)C(=O)N[C@H](CCCNC(=N)N)C(=O)N[C@@H](Cc1cccc(-c2ccsc2)c1)C(=O)NCC(N)=O
Mu-type opioid receptor [1]
  IC50: 1.03 nM
[2]
  IC50: 601 nM
Mus musculus
  Ratio IC50: 583
Mu-type opioid receptor [3]
  IC50: 30.4 nM
[6]
  IC35: 52.8 nM

## Cc1cc(O)cc(C)c1C[C@H](N)C(=O)N[C@H](CCCNC(=N)N)C(=O)N[C@@H](Cc1ccc(-c2ccccc2)cc1)C(=O)NCC(N)=O (H-[Dmt][dR][Bip]G-NH2)
Mu-type opioid receptor [1]
  IC50: 7.08 nM
[2]
  IC50: 42.3 nM
Mus musculus
  Ratio IC50: 6
[5]
  Ke: 114 nM
[6]
  IC20: 3090 nM

## Cc1cc(O)cc(C)c1C[C@H](N)C(=O)N[C@H](C)C(=O)N[C@@H](Cc1ccccc1-c1ccsc1)C(=O)NCC(N)=O
Mu-type opioid receptor [1]
  IC50: 240 nM
[2]
  IC50: 687 nM
Mus musculus
  Ratio IC50: 4
Mu-type opioid receptor [3]
  IC50: 1.27 nM
[4]
  IC50: 2.16 nM
Mu-type opioid receptor [7]
  EC50: 34.8 nM
[8]
  EC50: 56 nM
[11]
  Emax: 70%

## Cc1cc(O)cc(C)c1C[C@H](N)C(=O)N[C@H](CCCNC(=N)N)C(=O)N[C@@H](Cc1cccc(-c2ccccc2)c1)C(=O)NCC(N)=O (H-[Dmt][dR][Phe(3-Ph)]G-NH2)
Mu-type opioid receptor [1]
  IC50: 0.85 nM
[2]
  IC50: 269 nM
Mus musculus
  Ratio IC50: 316
Mu-type opioid receptor [3]
  IC50: 61.7 nM
[6]
  IC40: 117 nM

## C=Cc1ccc(C[C@H](NC(=O)[C@@H](CCCNC(=N)N)NC(=O)[C@@H](N)Cc2c(C)cc(O)cc2C)C(=O)NCC(N)=O)cc1
Mu-type opioid receptor [1]
  IC50: 1.82 nM
[2]
  IC50: 1410 nM
Mus musculus
  Ratio IC50: 777
Mu-type opioid receptor [3]
  IC50: 24.1 nM
[4]
  IC50: 430 nM

## CC(C)[C@H](NC(=O)[C@H](CCC(=O)O)NC(=O)[C@H](Cc1ccccc1)NC(=O)[C@@H](C)NC(=O)[C@@H](N)Cc1ccc(O)cc1)C(=O)N[C@H](C(=O)NCC(=O)O)C(C)C [DELTORPHIN]
Mu-type opioid receptor [1]
  IC50: 627 nM
Mu-type opioid receptor [3]
  IC50: 854 nM
[8]
  EC50: 0.1 nM

## C=Cc1ccccc1C[C@H](NC(=O)[C@@H](CCCNC(=N)N)NC(=O)[C@@H](N)Cc1c(C)cc(O)cc1C)C(=O)NCC(N)=O
Mu-type opioid receptor [1]
  IC50: 0.47 nM
[2]
  IC50: 18 nM
Mus musculus
  Ratio IC50: 38
Mu-type opioid receptor [3]
  IC50: 0.389 nM
[4]
  IC50: 0.406 nM
Mu-type opioid receptor [7]
  EC50: 0.012 nM
[8]
  EC50: 7 nM
[12]
  Ratio IC50: 70
[13]
  Ratio EC50: 20

## C[C@@H](NC(=O)[C@@H](N)Cc1ccc(O)cc1)C(=O)NCC(=O)N(C)[C@@H](Cc1ccccc1)C(=O)NCCO [DAMGO]
Mu-type opioid receptor [3]
  IC50: 28.3 nM
